Assay results of several laboratories.
Protocols differ between the studies behind these lines.
Target: Mitogen-activated protein kinase kinase kinase 6 (MAP3K6, Homo sapiens, UniProt O95382)
Sequence (O95382 1-1288, as in one of the studies): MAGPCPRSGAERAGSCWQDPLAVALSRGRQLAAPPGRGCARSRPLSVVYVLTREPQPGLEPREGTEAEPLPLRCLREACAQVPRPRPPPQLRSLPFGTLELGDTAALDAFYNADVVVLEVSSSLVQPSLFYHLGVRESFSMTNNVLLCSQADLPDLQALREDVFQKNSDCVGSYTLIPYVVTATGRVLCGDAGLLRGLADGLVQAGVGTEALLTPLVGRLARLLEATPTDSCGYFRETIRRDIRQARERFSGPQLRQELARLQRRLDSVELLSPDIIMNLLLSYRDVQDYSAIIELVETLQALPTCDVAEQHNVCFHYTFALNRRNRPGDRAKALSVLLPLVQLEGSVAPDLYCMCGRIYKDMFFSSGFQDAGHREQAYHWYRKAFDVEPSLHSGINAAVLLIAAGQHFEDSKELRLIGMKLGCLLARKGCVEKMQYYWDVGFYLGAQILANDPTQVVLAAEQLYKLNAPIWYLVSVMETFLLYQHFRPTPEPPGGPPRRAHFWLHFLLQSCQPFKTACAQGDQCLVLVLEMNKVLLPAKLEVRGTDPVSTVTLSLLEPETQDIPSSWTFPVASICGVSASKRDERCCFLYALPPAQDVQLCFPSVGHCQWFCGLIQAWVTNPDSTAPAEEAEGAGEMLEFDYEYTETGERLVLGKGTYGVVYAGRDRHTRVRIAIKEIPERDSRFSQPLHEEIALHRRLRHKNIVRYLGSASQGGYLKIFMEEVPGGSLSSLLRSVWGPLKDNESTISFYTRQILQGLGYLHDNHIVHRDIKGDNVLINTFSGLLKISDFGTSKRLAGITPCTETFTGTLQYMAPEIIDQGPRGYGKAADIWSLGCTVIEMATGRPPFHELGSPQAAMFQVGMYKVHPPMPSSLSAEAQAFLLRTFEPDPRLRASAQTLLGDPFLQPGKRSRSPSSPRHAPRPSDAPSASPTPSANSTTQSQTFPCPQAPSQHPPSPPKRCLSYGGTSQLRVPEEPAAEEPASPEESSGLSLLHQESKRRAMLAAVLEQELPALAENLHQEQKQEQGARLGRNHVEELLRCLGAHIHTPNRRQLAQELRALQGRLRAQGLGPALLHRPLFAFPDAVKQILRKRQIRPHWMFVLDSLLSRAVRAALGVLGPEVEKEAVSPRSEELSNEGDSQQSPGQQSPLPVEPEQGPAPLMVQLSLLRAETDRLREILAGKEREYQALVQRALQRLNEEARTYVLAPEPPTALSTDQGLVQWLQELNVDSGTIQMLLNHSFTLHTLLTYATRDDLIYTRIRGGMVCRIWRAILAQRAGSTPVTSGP

| Structure (SMILES) | read-out | method | concentration | remaining binding [%] |
| --- | --- | --- | --- | --- |
| CCCOc1ccc([C@@H]2[C@@H](C(=O)O)[C@H](c3ccc4c(c3)OCO4)CN2CC(=O)Nc2c(CC)cccc2CC)cc1 | cell-free assay | competition with immobilised ligand | 1 µM | 77 |
| Cc1cnc(Nc2ccc(C(=O)N3CCC(N4CCCC4)CC3)cc2)nc1-c1cc2ccccc2s1 | binding | competition with immobilised ligand | 1 µM | 100 |
| N#CC1(c2ccccn2)CCN(Cc2cc(C(=O)N3CCCC3)c(=O)n3ccccc23)CC1 | cell-free assay | competition with immobilised ligand | 1 µM | 100 |
| C[C@H]1CCN(c2nccc(-c3cnn4ncccc34)n2)C1 | binding | – | 1 µM | 57 |
| CNC(=O)[C@@H]1CC[C@@H](n2c(-c3ccc4cnccc4c3)nc3ccc(C(=O)NCc4cccc(C(N)=O)c4)cc32)C1 | binding | competition with immobilised ligand | 1 µM | 100 |
| F[C@@H]1CCN(c2nccc(-c3cnn4ncccc34)n2)C1 | binding | – | 1 µM | 76 |
| O=C(NCC1CCOCC1)c1n[nH]cc1NC(=O)c1c(F)cccc1F | binding | competition with immobilised ligand | 1 µM | 77 |
| CCOCCn1cc(C(=O)Nc2ccc(-n3nc(-c4cccnc4)cc3C(F)(F)F)cn2)ccc1=O | cell-free assay | competition with immobilised ligand | 1 µM | 86 |
| C=CC(=O)N1CCC(C(=O)NCC(=O)N2CCN(c3nc(-c4cnc(N)nc4C(F)F)nc(N4CCOCC4)n3)CC2)CC1 | binding | competition with immobilised ligand | 1 µM | 100 |
| CN(CCCC(F)(F)F)c1nccc(-c2cnn3ncccc23)n1 | binding | – | 1 µM | 100 |
| CN([C@@H]1CCc2c(CC(=O)O)c3cc(S(C)(=O)=O)ccc3n2C1)S(=O)(=O)c1ccc(F)cc1 | cell-free assay | competition with immobilised ligand | 1 µM | 89 |
| CN(C)c1ncc(F)c(-c2cnn3ncccc23)n1 | binding | – | 1 µM | 97 |
| O=C(NCCCN1CCOCC1)c1ccc(Nc2nccc(-c3cc4ccccc4s3)n2)cc1 | binding | competition with immobilised ligand | 1 µM | 98 |
| c1cncc(-c2cccc(Nc3nccc(NC4CCCCC4)n3)c2)c1 | binding | competition with immobilised ligand | 10 µM | 100 |
| N[C@@H]1CCN(c2nccc(-c3cnn4ncccc34)n2)C1 | binding | – | 1 µM | 57 |
| CCS(=O)(=O)c1cc2cc(C[C@@](O)(CC(C)(C)c3ccc(F)cc3C(N)=O)C(F)(F)F)[nH]c2cn1 | cell-free assay | competition with immobilised ligand | 1 µM | 100 |
| COc1cnc(Nc2cccc(S(N)(=O)=O)c2)nc1N1CCN(c2ccccc2)CC1 | binding | competition with immobilised ligand | 1 µM | 93 |
| CN(C)c1nccc(-c2cnn3ncccc23)n1 | binding | – | 1 µM | 74 |
| CNCc1ccccc1-c1csc([C@H](C)Nc2nc(C)nc3cc(OC)c(OC)cc23)c1 | cell-free assay | competition with immobilised ligand | 1 µM | 100 |
| CN(c1nccc(-c2cnn3ncccc23)n1)C1CC1 | binding | – | 1 µM | 100 |
| O=C(c1ccc(Nc2ncc(Cl)c(-c3ccc(Cl)s3)n2)cc1)N1CCC(N2CCCC2)CC1 | binding | competition with immobilised ligand | 1 µM | 66 |
| Nc1ncc2c(n1)-c1c([nH]c3ccc(C#CC4CC4)cc13)CCCC2 | binding | competition with immobilised ligand | 1 µM | 98 |
